The values below come from article PMC4122523 (Biomedical chromatography : BMC, 2013).

A word on the Cmax: it is the maximum level reached in the sampled fluid or tissue. As a reminder, the MRT is the average time that molecules of a dose stay in the body. The term Vd denotes the apparent volume that relates the amount in the body to the concentration in plasma or blood. A low value points to little distribution into tissue. Broadly, the clearance is the volume of plasma or blood freed of the substance per unit of time. As usually defined, the half-life is the time needed for the level to fall by half in the phase considered. A high value points to slow decline.

In data set [1] the test system is neurotoxic and stimulant effects of METH. The following applies: mouse; ref Kaushal et al., 2011, 2012; cited from earlier work.
Data set [2] concerns both subtypes of sigma receptors. The following applies: radioligand binding; ref Seminerio et al., 2012b; cited from earlier work.
The subject of data set [3] is cocaine-induced convulsions. Particulars: mice, toxic dose of cocaine; ref Seminerio et al., 2012b; cited from earlier work.
Data set [4] is described as follows: Stability of AZ66 in rat plasma at various storage conditions. In kind it is in vitro ADME. In short, it runs like this:
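Rat plasma QC samples at 10, 400 and 3000 ng/mL, six replicates each. Conditions: three freeze–thaw cycles at −20 °C; −20 °C for 30 days; room temperature for 12 h; processed extracts held in the autosampler at 25 °C for 24 h. Analysed by chloroform liquid–liquid extraction and UPLC/MS/MS with aripiprazole internal standard. Compared against freshly prepared standards; bias = 100×(measured−actual)/actual.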

Data set [5] in a line: Intravenous pharmacokinetic study in rats. In kind it is in vivo, male Sprague–Dawley rats. The following applies: rat. In short, it runs like this: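 Male Sprague–Dawley rats (n = 6, 260–280 g), fasted overnight, given water after dosing and food from 4 h post-dose. Single 5 mg/kg i.v. dose via jugular-vein cannula. Blood (0.15 mL) drawn via cannula pre-dose and at 2–480 min and 12–42 h. Plasma separated at 10,000 g, 10 min, 4 °C, and stored at −20 °C. Chloroform extraction with aripiprazole internal standard, UPLC/MS/MS, then non-compartmental analysis.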

The conditions of data set [6]: ref Seminerio et al., 2012b, cited from earlier work.
Data set [7] is described as follows: Stability of stock solutions. In kind it is physicochemical. Particulars: 12 h at room temperature and a week at −20 °C. In outline:
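Stock solutions: analyte 1.0 mg/mL in water, aripiprazole internal standard 1 mg/mL in methanol. Held 12 h at room temperature, and tested daily over 1 week during storage at −20 °C. Compared against freshly prepared standards by UPLC/MS/MS.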

In data set [8] the test system is METH-induced dopaminergic neurotoxicity and hyperthermia. The following applies: Swiss Webster mice, intraperitoneal; ref Seminerio et al., 2012a; cited from earlier work.
In data set [9] the test system is METH-induced memory impairment. The following applies: mouse; ref Seminerio et al., 2012a; cited from earlier work.
The mark [10] stands for this setting: processed plasma samples, auto-sampler 24 h (25 °C), spiked 10 ng/mL.
Setting [11] is: processed plasma samples, auto-sampler 24 h (25 °C), spiked 400 ng/mL.
Where [12] appears, read: rat plasma, long-term 30 days (−20 °C), spiked 10 ng/mL.
The mark [13] stands for this setting: rat plasma, long-term 30 days (−20 °C), spiked 400 ng/mL.
Setting [14] is: rat plasma, long-term 30 days (−20 °C), spiked 3000 ng/mL.
Setting [15] is: rat plasma, short-term 12 h (25 °C), spiked 10 ng/mL.
[16] abbreviates: rat plasma, short-term 12 h (25 °C), spiked 400 ng/mL.
Where [17] appears, read: rat plasma, short-term 12 h (25 °C), spiked 3000 ng/mL.
The mark [18] stands for this setting: rat plasma, three freeze–thaw cycles (−20 °C), spiked 400 ng/mL.
Where [19] appears, read: rat plasma, three freeze–thaw cycles (−20 °C), spiked 3000 ng/mL.
The mark [20] stands for this setting: male, Sprague-Dawley, plasma, iv, 5 mg/kg.

Turning to `c1ccc(CCN2CCCCC2)cc1` [AC927], in data set [1], the “effect on neurotoxic effects of METH” value is “attenuated” and the “effect on stimulant effects of METH” value is on record as “attenuated”.
For the compound `CC(CCCn1c(=O)sc2cc(F)ccc21)N1CCN(C2CCCCC2)CC1` (stereo not shown) [AZ66, 3-[4-(4-cyclohexylpiperazin-1-yl)pentyl]-6-fluorobenzo[d] thiazole-2(3H)-one], the “affinity for both subtypes of sigma receptors” value in [2] was “high nanomolar affinity”. Moreover, the “selectivity over a wide battery of CNS targets” value in [2] was “highly selective”. Also, the “attenuation of cocaine-induced convulsions” value in [3] is on record as “significantly attenuate convulsions”. In addition, the “Stability in reconstituted samples in the auto-sampler” value in data set [4] (25 °C for 24 h) is “stable”. Moreover, the Bias in [4] (setting [10]) is listed as 1.7%; in data set [4] (setting [11]), 0.8%; in [4] (setting [12]) it was 0.3%; in data set [4] (setting [13]) it was −0.4%; in data set [4] (setting [14]) it was −0.6%; in data set [4] (setting [15]), 1.3%. The Bias was −0.5% in data set [4] (setting [16]), 1.0% in data set [4] (setting [17]), −0.6% in [4] (setting [18]) and 0.2% in data set [4] (setting [19]). Also, the Measured concentration in data set [4] (setting [10]) amounted to 10.1 ± 0.2 ng/mL; in data set [4] (setting [11]) it was 403.2 ± 18.6 ng/mL; in data set [4] (processed plasma samples, auto-sampler 24 h (25 °C), spiked 3000 ng/mL) it was 3222 ± 79.4 ng/mL; in data set [4] (setting [12]) it was 10.2 ± 0.4 ng/mL; in data set [4] (setting [13]), 402.4 ± 7.1 ng/mL; in data set [4] (setting [14]), 3028 ± 55.0 ng/mL. Besides, the Measured concentration in data set [4] (setting [15]) was determined as 10.2 ± 0.2 ng/mL; in data set [4] (setting [16]) it was 401.4 ± 3.5 ng/mL; in [4] (setting [17]), 3015 ± 30.6 ng/mL; in [4] (rat plasma, three freeze–thaw cycles (−20 °C), spiked 10 ng/mL), 10.2 ± 0.7 ng/mL; in data set [4] (setting [18]), 396.1 ± 12.7 ng/mL; in [4] (setting [19]), 2990 ± 42.9 ng/mL. The “Short-term stability in rat plasma” value in data set [4] (room temperature for 12 h (25 °C)) is given as “stable”. Also, the “Freeze–thaw stability in rat plasma” value in [4] (three freeze–thaw cycles, 10, 400 and 3000 ng/mL) was “stable”. For the same compound, in data set [4] (−20 °C for 30 days), the “Long-term stability in rat plasma” value was “stable”. This compound registered a Cmax in data set [5] (setting [20]) of 1200 ± 200 ng/mL. The compound further came in with an MRT in data set [5] (setting [20]) of 7.6 ± 0.7 h. Besides, in data set [5] (setting [20]), the Vd came to 30.1 ± 3.6 L/kg. In data set [5] (setting [20]), the clearance was 43.3 mL/min/kg. This compound also gave a half-life in data set [5] (setting [20]) of 7.9 ± 0.3 h. Also, the “CL (total clearance)” value in data set [5] (i.v. 5 mg/kg, n=6, mean ± SD) is 43.3 ± 6.7 mL/min/kg. Also, the “in vitro half-life compared with CM156” value in [6] (in vitro) is on record as “appreciably longer half-life”. Besides, in data set [7], the “Stability of stock solutions” value is “stable”. In addition, the “effect on METH-induced dopaminergic neurotoxicity” value in data set [8] is given as “attenuate”. For the same compound, the “effect on METH-induced hyperthermia” value in [8] is “attenuate”. In data set [9], the “effect on memory impairment caused by repeated intake of METH” value was “attenuated the memory impairment”.
On to `S=c1sc2ccccc2n1CCCCN1CCN(C2CCCCC2)CC1` [CM156, 3-[4-(4-cyclohexylpiperazin-1-yl)butyl]benzo[d]thiazole-2(3H)-thione], for which, in data set [1], the “effect on neurotoxic effects of METH” value is given as “attenuated” and the “effect on stimulant effects of METH” value is on record as “attenuated”. Further, in data set [6] (rat liver microsomes), the in vitro half-life was 4.62 min.
With `O=C1CCc2ccc(OCCCCN3CCN(c4cccc(Cl)c4Cl)CC3)cc2N1` [IS, aripiprazole, reference compound], the “Stability of stock solutions” value in data set [7] is reported as “stable”.
